Measured values of several laboratories.
Each line is one published result; the experiments were not run side by side.
PIK3CA C420R: Phosphatidylinositol 4,5-bisphosphate 3-kinase catalytic subunit alpha isoform (PIK3CA, Homo sapiens, UniProt P42336, C420R)
PIK3CA H1047L: Phosphatidylinositol 4,5-bisphosphate 3-kinase catalytic subunit alpha isoform (PIK3CA, Homo sapiens, UniProt P42336, H1047L)
PIK3CA E545A: Phosphatidylinositol 4,5-bisphosphate 3-kinase catalytic subunit alpha isoform (PIK3CA, Homo sapiens, UniProt P42336, E545A)
PIK3CA M1043I: Phosphatidylinositol 4,5-bisphosphate 3-kinase catalytic subunit alpha isoform (PIK3CA, Homo sapiens, UniProt P42336, M1043I)
PIK3CA: Phosphatidylinositol 4,5-bisphosphate 3-kinase catalytic subunit alpha isoform (PIK3CA, Homo sapiens, UniProt P42336)
PIK3CA E542K: Phosphatidylinositol 4,5-bisphosphate 3-kinase catalytic subunit alpha isoform (PIK3CA, Homo sapiens, UniProt P42336, E542K)
PIK3CA Q546K: Phosphatidylinositol 4,5-bisphosphate 3-kinase catalytic subunit alpha isoform (PIK3CA, Homo sapiens, UniProt P42336, Q546K)
PIK3CA H1047Y: Phosphatidylinositol 4,5-bisphosphate 3-kinase catalytic subunit alpha isoform (PIK3CA, Homo sapiens, UniProt P42336, H1047Y)

SMILES	target	observed	technique	tested at	remaining binding [%]
C=CC(=O)N1CCC(C(=O)NCC(=O)N2CCN(c3nc(-c4cnc(N)nc4C(F)F)nc(N4CCOCC4)n3)CC2)CC1	PIK3CA C420R	binding	competition with immobilised ligand	1 µM	0.6
CCN1CCN(Cc2ccc(C(=O)Nc3ccc(C)c(Oc4ccc5c(c4)CC(=O)N5)c3)cc2C(F)(F)F)CC1	PIK3CA H1047L	binding	competition with immobilised ligand	1 µM	100
COc1cnc(Nc2cccc(S(N)(=O)=O)c2)nc1N1CCN(c2ccccc2)CC1	PIK3CA E545A	binding	competition with immobilised ligand	1 µM	100
O=C(Nc1c[nH]nc1C(=O)NC1CCNCC1)c1cc(F)cc(F)c1	PIK3CA M1043I	binding	competition with immobilised ligand	1 µM	100
O=C(Nc1cccnn1)N1CC(C/C=C/c2cncc(Oc3ccc(C(F)(F)F)cn3)n2)C1	PIK3CA C420R	cell-free assay	competition with immobilised ligand	1 µM	66
CN(C)c1ncc(F)c(-c2cnn3ncccc23)n1	PIK3CA	binding	–	1 µM	77
O=c1nc(-c2ccccn2)sc2ccccc12	PIK3CA E545A	cell-free assay	competition with immobilised ligand	1 µM	92
c1cncc(-c2cccc(Nc3nccc(NC4CCCCC4)n3)c2)c1	PIK3CA E545A	binding	competition with immobilised ligand	10 µM	80
CC1CCCN1c1nccc(-c2cnn3ncccc23)n1 (stereo not shown)	Phosphatidylinositol 4,5-bisphosphate 3-kinase catalytic subunit alpha isoform (PIK3CA, Homo sapiens, UniProt P42336, I800L)	binding	–	1 µM	88
CN(C)C(=O)Cn1cc(-c2nc([C@@](C)(c3ccc(-c4cnc(N)nc4)cc3)C3CC3)no2)cn1	PIK3CA E542K	cell-free assay	competition with immobilised ligand	1 µM	79
C[C@H]1CCN(c2nccc(-c3cnn4ncccc34)n2)C1	PIK3CA Q546K	binding	–	1 µM	85
Cc1c(C(=O)O)cc(-c2ccc(C3CCNCC3)cc2)c2ccc(-c3ccc(C(F)(F)F)cc3)cc12	PIK3CA M1043I	cell-free assay	competition with immobilised ligand	1 µM	100
Nc1ncc2c(n1)-c1c([nH]c3ccc(C#CC4CC4)cc13)CCCC2	PIK3CA M1043I	binding	competition with immobilised ligand	1 µM	62
O=C(c1ccc(Nc2ncc(Cl)c(-c3ccc(Cl)s3)n2)cc1)N1CCC(N2CCCC2)CC1	PIK3CA E545A	binding	competition with immobilised ligand	1 µM	100
CN1CCN(c2ccc(Nc3nccc(-c4cccc([N+](=O)[O-])c4)n3)cc2C(F)(F)F)CC1	PIK3CA H1047L	binding	–	10 µM	4.8
CN(C)c1nccc(-c2cnn3ncccc23)n1	PIK3CA	binding	–	1 µM	97

SMILES	target	observed	technique	tested at	remaining binding [%]
O=C(Nc1cnc(Oc2ccc(F)cc2)nc1)N1CCc2ncccc2[C@@H]1c1ccc(F)cc1	PIK3CA H1047Y	cell-free assay	competition with immobilised ligand	1 µM	100
Cc1cnc(Nc2ccc(C(=O)N3CCC(N4CCCC4)CC3)cc2)nc1-c1cc2ccccc2s1	PIK3CA	binding	competition with immobilised ligand	1 µM	97
C[C@@H](c1ccc(-n2cnc3c(N)ncnc32)cc1)N1CCc2nn(C)c(Cc3ccccc3)c2C1=O	PIK3CA	binding	competition with immobilised ligand	0.1 µM	82
COc1cnc(Nc2cccc(S(N)(=O)=O)c2)nc1N1CCN(c2ccccc2)C(=O)C1	PIK3CA H1047L	binding	competition with immobilised ligand	1 µM	90
CN(C(=O)c1ccccc1)c1cc(N(C)c2ccc3c(c2)CCc2ccc(C(=O)NCCN4CCOCC4)cc2C3=O)ccc1F	PIK3CA C420R	cell-free assay	competition with immobilised ligand	1 µM	91
N[C@H]1CCN(c2nccc(-c3cnn4ncccc34)n2)C1	PIK3CA	binding	–	1 µM	100
O=C(NCCCN1CCOCC1)c1ccc(Nc2nccc(-c3cc4ccccc4s3)n2)cc1	PIK3CA E542K	binding	competition with immobilised ligand	1 µM	41
CNC(=O)[C@@H]1CC[C@@H](n2c(-c3ccc4cnccc4c3)nc3ccc(C(=O)NCc4cccc(C(N)=O)c4)cc32)C1	Phosphatidylinositol 4,5-bisphosphate 3-kinase catalytic subunit alpha isoform (PIK3CA, Homo sapiens, UniProt P42336, E545K)	binding	competition with immobilised ligand	1 µM	84
COc1ncc2cc3ccccc3nc2c1C#N	PIK3CA C420R	cell-free assay	competition with immobilised ligand	5 µM	78
O=C(c1ccc(Nc2nccc(-c3cc4ccccc4s3)n2)cc1)N1CCC(N2CCCC2)CC1	PIK3CA Q546K	binding	competition with immobilised ligand	1 µM	100
Cc1cnn2ncc(-c3ccnc(N(C)C)n3)c2c1	PIK3CA H1047Y	binding	–	1 µM	98
O=C(N[C@H]1CCCCC/C=C\C2C[C@@]2(C(=O)O)NC(=O)[C@@H]2C[C@@H](Oc3ccncc3)CN2C1=O)OC1CCCC1 (stereo partly shown)	PIK3CA E542K	binding	competition with immobilised ligand	1 µM	96
O=C(NCCCN1CCOCC1)c1ccc(Nc2ncc(Cl)c(-c3ccc(Cl)s3)n2)cc1	PIK3CA C420R	binding	competition with immobilised ligand	1 µM	100
O=C(NCC1CCOCC1)c1n[nH]cc1NC(=O)c1c(F)cccc1F	PIK3CA C420R	binding	competition with immobilised ligand	1 µM	100
C[C@@H]1CN(c2cc(-c3n[nH]c4ccc(OC5(C)CC5)cc34)ncn2)C[C@H](C)O1	PIK3CA C420R	cell-free assay	competition with immobilised ligand	0.1 µM	72
